Jurkat NFkB inh: inhibitors of induced NF-kB luciferase reporter, primary screen, TCR NF-kB activation inhibitor project, cell-based, luminescence, uHTS; Jurkat, PMA/ionomycin-induced NF-kB luciferase reporter; inhibition, % at 4 µM; 0.53% of 330,000 active; AID 435003, 2010; in the data active means inhibition above about 50%
T cruzi repl: inhibitors of intracellular T. cruzi growth, primary screen, luminescence, NIH3T3 host cells; AID 1885, 2009; inhibition, % (concentration not given with the values); T. cruzi beta-gal in NIH3T3, 90 h; 1.4% of 300,000 active;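 active means mean inhibition across valid replicates above about 55%, limit read from the data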;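 further: signal also drops with host cell toxicity which is not excluded here; 0% = plate median of DMSO wells and 100% = zero luminescence signal; higher percent means less beta-gal luminescence so fewer parasites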
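Incubation – ≥90 h infection period, 3 h prior cell attachment · System – NIH/3T3 fibroblasts plus reporter T. cruzi · Doses – compound pinned at 50 nL/well, DMSO · Read-out basis – percent inhibition of parasite-derived β-gal signal · Signal – luminescent β-galactosidase signal after 60 min lysis · Also added – 5000 T. cruzi trypomastigotes/well · Medium – Low-serum DMEM with 2% FBS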
697 NFkB inh: inhibitors of PMA/ionomycin-induced NF-kB reporter, 697 cells, primary screen, B-cell NF-kB inhibitor project, cell-based, luminescence, uHTS; AID 435022, 2010; 697 B-cell NF-kB luciferase reporter, 16 h; inhibition, % at 4 µM; 0.33% of 330,000 active; in the data active means inhibition above about 35%
HSF1 activator: HSF-1 activators, primary screen, NIH3T3-HGL cells, MG132 stress, luminescence, single point; activation, % at 9 µM; 1.7% of 300,000 active; NIH3T3-HGL HSF-1 luciferase reporter, 8 h; 100% = twice DMSO control signal; AID 504408, 2011;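 active means mean replicate activation of at least 50% with a set share of replicates each reaching 50%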;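 further: 0% = median of the neutral control wells and 100% = twice that signal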
GPR7 antag: GPR7 receptor antagonists, primary screen, cell-based, fluorescence, single concentration | Neuropeptides B/W receptor type 1 (Homo sapiens), P48145 | GPR7-expressing cells, fluorescence antagonist assay | inhibition, % at 4.4 µM | 1.1% of 290,000 active | AID 1861, 2009; in the data active means inhibition above about 16%, passing the limit was not always enough;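 further: cells stimulated with the agonist NPW; 0% = agonist with vehicle and 100% = vehicle without agonist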
Target sequence (P48145 whole entry, looked up): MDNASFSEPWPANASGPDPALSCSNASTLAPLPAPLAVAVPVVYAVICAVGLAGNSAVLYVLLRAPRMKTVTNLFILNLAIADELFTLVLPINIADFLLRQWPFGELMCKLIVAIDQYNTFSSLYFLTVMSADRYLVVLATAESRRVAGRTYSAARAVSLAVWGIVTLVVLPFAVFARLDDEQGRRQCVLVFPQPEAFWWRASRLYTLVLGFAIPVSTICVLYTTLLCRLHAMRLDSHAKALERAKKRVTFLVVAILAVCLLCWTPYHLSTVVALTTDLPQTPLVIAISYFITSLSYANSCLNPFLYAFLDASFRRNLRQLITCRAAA
HSF1 inh: HSF1 inhibitors in luciferase reporter cells, primary screen, cell-based, NIH3T3, luminescence | NIH3T3-HGL HSE-luciferase, MG132-induced, luminescence 8 h; hits give low values | AID 2098, 2009 | 0.77% of 300,000 active | activity change, negative = inhibition, % at 7.5 µM (by protocol);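 active means more than half of replicate wells show activity change below -50%, luminescence cut by over half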;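 further: luciferase reports HSF-1 transcriptional activity via heat shock element; 0% = median of DMSO wells and -100% = zero luminescence signal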
Starred values were filed as active, the others as inactive; . = no result shown. This is a sample that favours compounds with a hit; in the whole collection about 4.8% have one here.

SMILES	Jurkat NFkB inh	T cruzi repl	697 NFkB inh	HSF1 activator	GPR7 antag	HSF1 inh
CCN(CC)S(=O)(=O)c1cccc(-c2nnc(-c3ccc(C)cc3)o2)c1	-11.1	29.2	-47.8	-14.2	-4.7	-9.9
O=C(CSc1nnc2ccccn12)NNC(=O)c1ccc(F)cc1	-3.2	-9.5	0.8	-18.8	-11.7	-5.0
Cc1ccc(OCCCC(=O)Nc2nccs2)cc1	-13.2	-8.1	-40.7	-32.5	5.2	-12.4
Cc1cc2cc(CN(Cc3ccco3)C(=S)NCC3CCCO3)c(=O)[nH]c2cc1C (stereo not given)	-4.3	-22.0	7.2	70.2*	1.8	45.6
Cc1ncc(CN2CCC(N3CCC(C(=O)N4CCCC4)CC3)CC2)s1	0.2	-1.5	-5.5	34.5	-12.2	17.5
N#C/C(=C/c1ccc(N2CCCCCC2)o1)c1cccc(F)c1	-0.8	66.4*	-12.4	80.7*	-2.8	47.9
CCN(CC(=O)Nc1ccc(OC)cc1)C(=O)c1ccc(N2CCCC2=O)cc1	-2.4	.	20.5	.	.	.
c1ccc(CSc2nnc(-c3ccco3)n2Cc2ccco2)cc1	-22.6	14.5	-47.6	79.9*	8.0	49.5
COc1cc(Cl)c(C)cc1NC(=O)Cc1cccs1	0.6	10.0	12.8	-9.8	-1.6	5.6
Cc1ccc(NC(=O)COc2ccc(CCO)cc2-n2nc3ccccc3n2)cc1C	-16.3	56.7*	-8.5	-9.5	-10.2	-8.2
O=C(c1cc(Cl)ccc1Cl)N1CCOCC1	-0.1	-9.0	8.5	-77.6	-6.3	-71.9*
Cc1nn2c(SCC(=O)c3cccs3)cc(C(C)(C)C)nc2c1-c1ccccc1	-5.6	58.6*	-8.5	5.1	-0.4	-3.3
O=C(NC1CCCC1)C(c1ccncc1)N(CCCN1CCOCC1)C(=O)c1ccc(-c2ccccc2)[nH]1 (stereo not given)	0.2	35.0	-3.1	29.3	-9.2	22.3
O=[N+]([O-])c1ccc(S(=O)(=O)c2cccc(C(F)(F)F)c2)nc1	13.8	66.2*	-31.1	-94.8	.	-95.3*
Cc1ccc(-c2csc(NC(=O)c3ccco3)n2)cc1C	-78.5	-4.0	-103.4	62.4*	-14.5	8.5
O=C(Cn1c(=S)[nH]c2ncccc2c1=O)NCCc1ccccc1	1.1	-6.7	7.7	-1.7	-8.3	-5.9
Cc1[nH]c2ccc(F)cc2c1CCN(Cc1cccnc1)C(=S)NC(C)(C)C	7.8	64.9*	-4.9	-3.5	-4.5	-0.3
O=C(NCc1ccccn1)c1cccc([N+](=O)[O-])c1	-20.6	2.7	13.7	61.6*	-17.1	18.4
CCOC(=O)C1CCN(CC(=O)Nc2c(C(=O)OC)[nH]c3ccc(Cl)cc23)CC1	24.0	44.2	-13.0	6.8	18.0*	-8.3
COCCCNC(=O)C1CC(=O)N(C2CCCC2)C1 (stereo not given)	-6.7	-20.3	-0.5	.	1.3	.
CCOC(=O)C1=C(c2ccccc2)NC(N)=NC1c1ccc(OCc2ccc(Cl)cc2)c(OC)c1 (stereo not given)	-15.6	21.2	-2.0	71.3*	1.1	37.7
Cc1ccc(-c2csc(N=C(N)N)n2)c(C)c1	-8.9	60.1*	-27.0	8.8	-10.0	8.2
CCn1c(SCc2ccccc2Cl)nc2ccccc21	-53.7	14.0	-60.6	42.1	-4.9	33.1
O=C(CCl)Nc1sccc1C(=O)c1ccccc1	21.5	-8.3	20.1	61.1*	.	43.3
COc1ccc(/C=C/C(=O)c2c(C)nc3ccccn23)cc1	-41.4	52.3	-23.5	62.9*	-7.2	30.9
SMILES	Jurkat NFkB inh	T cruzi repl	697 NFkB inh	HSF1 activator	GPR7 antag	HSF1 inh
CCCCCCC1CC(C)(C(=O)CNc2nncs2)OC1=O (stereo not given)	-9.3	61.9*	-17.5	6.4	7.9	2.6
CCC(=O)N1c2ccc(S(=O)(=O)N3CCN(CC)CC3)cc2CC1C (stereo not given)	-7.6	-19.7	-19.8	2.4	-2.4	-2.3
N#Cc1cc(-c2ccc(Cl)cc2)cnc1Sc1ccccc1	6.1	56.4*	8.8	-0.5	3.9	2.5
CCOC(=O)c1c(N)sc2c(O)c(Br)ccc12	-15.1	-16.6	18.4	-94.9	-1.0	-93.9*
Cc1cccn2c(=O)c(/C=C(\C#N)C(N)=O)c(N3CCN(c4cccc(Cl)c4)CC3)nc12	10.4	40.1	-2.2	3.7	-5.5	-1.3
COc1ccc(NC(=O)[C@H](Cc2c[nH]c3ccccc23)NC(=O)[C@@H]2Cc3ccccc3CN2)cc1	-36.4	4.6	-237.7	-4.0	3.1	1.9
O=C1C=CC(=O)N1CCNc1ncc(C(F)(F)F)cc1Cl	7.9	56.6*	4.1	-18.6	-9.1	-12.3
COc1cc(-c2[nH]ncc2CN2CCCC2c2nonc2C)cc(OC)c1OC (stereo not given)	-22.4	7.8	1.9	3.8	-4.4	-8.1
CC(C)C(=O)NC(NC(=S)Nc1cccc2cccnc12)C(Cl)(Cl)Cl (stereo not given)	-6.2	-20.5	-4.1	13.2	-4.1	13.4
O=C(Nc1nc(-c2ccccc2)cs1)c1ccco1	-27.9	26.6	-83.5	14.0	0.9	21.3
COC(=O)c1ccc(CSc2nnc(C)s2)cc1	-47.7	-1.4	-4.2	23.2	8.2	9.5
COc1ccc(F)cc1C(=O)C1CCCN(Cc2cnc(N3CCCC3)s2)C1 (stereo not given)	-0.3	56.6*	12.7	-8.3	-15.1	5.2
CN(C)CCCNC1=CC(=O)OC12CCCCC2	0.6	19.0	14.9	-11.2	-0.6	-10.5
O=C(NCCCC(NC(=O)OCc1ccccc1)C(=O)O)OCc1ccccc1 (stereo not given)	3.1	-21.4	3.4	18.8	-13.7	1.5
Cc1ccc(NC(=O)c2cccc(NC(=O)/C=C/c3ccco3)c2)cc1C	-42.5	-4.0	-40.2	72.5*	-2.8	39.8
Cc1cnc(C(=O)OCC(=O)N(Cc2ccccc2)C(C)C)cn1	8.4	3.0	8.5	3.5	0.2	3.3
CC[n+]1c(/C=C/N(C)c2ccccc2)oc2ccc(Cl)cc21	-1.6	53.4	-31.9	0.0	-7.7	-10.1
COCCNC(=S)N(CCc1c(C)[nH]c2ccc(F)cc12)Cc1ccco1	0.9	9.3	9.0	53.4*	12.8	28.6
CCc1n[nH]c(=S)n1/N=C/c1cc(OC)cc([N+](=O)[O-])c1O	0.7	67.8*	11.1	4.8	-18.7	-2.9
COc1ccc(C(C[N+](=O)[O-])C2(c3ccc(OC)c(OC)c3)C(=O)c3ccccc3C2=O)cc1 (stereo not given)	.	9.2	.	213.7*	3.3	146.2

Screens deposited in PubChem by several laboratories.
